Active and inactive are the calls of the source. The calls are words filed in the database; no cut-off is given here. Bounds are passed on as bounds.

Test [1] concerns A549. The test can be described thus: Antiproliferative activity against human A549 cells after 2 days by MTT assay. The class given is functional, cell-based. To be noted: A549, 48 h.
The test system of test [2] is HT-29. Kind of test: Antiproliferative activity against human HT-29 cells after 2 days by MTT assay. The format is functional, cell-based. Particulars: HT-29, 48 h. In general terms: Formazan colour is commonly taken as a measure of viable cells.
In test [3] the test system is HT-29. The test can be described thus: Downregulation of hTERT gene expression in human HT-29 cells assessed as hTERT mRNA level at 2 nM after 48 hrs by RT-PCR method (reference value: 100%). The format is functional. A digest of the protocol:
(§1)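 HT-29 cells were taken at 70–80% confluence and seeded at 1.5 x 10^5 per well. After 24 h they were exposed to compound for 48 h. Total RNA was isolated and TaqMan RT-qPCR run for VEGF-A, c-MYC and hTERT, normalized to β-actin. Expression is given as percent of DMSO control, with at least three measurements and one-sample t-tests.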

Test [4] has as its system HT-29. The test can be described thus: Downregulation of c-Myc gene expression in human HT-29 cells assessed as c-Myc mRNA level at 2 nM after 48 hrs by RT-PCR method (reference value: 100%). The format is functional. A digest of the protocol: as §1
The subject of test [5] is A549. Kind of test: Cell cycle arrest in human A549 cells assessed as accumulation at G2/M phase at 50 nM after 24 hrs by propidium iodide staining based flow cytometry (reference value: 11 +/- 4%). The class given is functional. An outline of the steps:
(§2)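 A549 cells maintained in DMEM (1 g/L glucose, 2 mM glutamine, penicillin/streptomycin/amphotericin B, 10% FBS) and treated for 24 h. Cells were then fixed, RNase-treated and stained with propidium iodide. DNA content was measured by flow cytometry to give cell-cycle phase distribution, including a sub-G1 peak. Data are means (±SD) of two experiments.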
A general note: A flow cytometer gives signals particle by particle.

In test [6] the test system is A549. Kind of test: Cell cycle arrest in human A549 cells assessed as accumulation at G0/G1 phase at 50 nM after 24 hrs by propidium iodide staining based flow cytometry (reference value: 73 +/- 3%). The class given is functional. A digest of the protocol: as §2
Test [7] has as its system HT-29. The test can be described thus: Downregulation of VEGF gene expression in human HT-29 cells assessed as VEGF mRNA level at 2 nM after 48 hrs by RT-PCR method (reference value: 100%). The class given is functional. An outline of the steps: as §1
The test system of the next test is HEK293. Kind of test: Antiproliferative activity against HEK293 cells after 2 days by MTT assay. The format is ADME, cell-based. To be noted: Homo sapiens, HEK293, 48 h.
Test [8] concerns A549. Kind of test: Cell cycle arrest in human A549 cells assessed as accumulation at S phase at 50 nM after 24 hrs by propidium iodide staining based flow cytometry (reference value: 15 +/- 6%). The format is functional. An outline of the steps: as §2
In test [9] the test system is HT-29. The test can be described thus: Inhibition of VEGF protein secretion in human HT-29 cells assessed as VEGF protein level at 2 nM after 48 hrs by ELISA (reference value: 100%). The class given is functional. More on the design: scale not given: the % may be the effect or the level left. For orientation: ELISA stands for enzyme-linked immunosorbent assay.
Test [10] concerns A549. The test can be described thus: Cell cycle arrest in human A549 cells assessed as accumulation at sub-G0 phase at 50 nM after 24 hrs by propidium iodide staining based flow cytometry (reference value: 2 +/- 1%). The format is functional. A digest of the protocol: as §2
The next test deals with MCF7. Kind of test: Antiproliferative activity against human MCF7 cells after 2 days by MTT assay. The class given is functional, cell-based. To be noted: MCF7, 48 h.
Test [11] concerns A549. Kind of test: Cell cycle arrest in human A549 cells assessed as accumulation at G2/M phase at antiproliferative IC50 after 24 hrs by propidium iodide staining based flow cytometry. The format is functional. An outline of the steps: (§3)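 A549 cells kept in DMEM (1 g/L glucose, 2 mM glutamine, antibiotics, amphotericin B, 10% FBS), treated 24 h with compound from 10 mM DMSO stock; fixed, RNase-treated, stained with propidium iodide, DNA content read by flow cytometry for phase distribution. Average (±SD) of two experiments.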

For test [12], the system named is A549. The test can be described thus: Cell cycle arrest in human A549 cells assessed as accumulation at G2/M phase at 7.5 nM after 24 hrs by propidium iodide staining based flow cytometry (reference value: 11 +/- 4%). The format is functional. An outline of the steps:
as §3

The subject of test [13] is HT-29. Kind of test: Downregulation of hTERT gene expression in human HT-29 cells assessed as hTERT mRNA level at 3 nM after 48 hrs by RT-PCR method (reference value: 100%). The format is functional. An outline of the steps:
(§4)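 HT-29 cells (1.5 x 10^5 per well, six-well plate) seeded 24 h, then exposed 48 h with DMSO control; total RNA extracted, target mRNA quantified by TaqMan RT-qPCR, normalized to β-actin, expressed as percentage of control. At least three measurements; one-sample t-tests.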

The test system of test [14] is A549. Kind of test: Cell cycle arrest in human A549 cells assessed as accumulation at S phase at 7.5 nM after 24 hrs by propidium iodide staining based flow cytometry (reference value: 15 +/- 6%). The class given is functional. A digest of the protocol: as §3
For test [15], the system named is HT-29. The test can be described thus: Downregulation of VEGF gene expression in human HT-29 cells assessed as VEGF mRNA level at 3 nM after 48 hrs by RT-PCR method (reference value: 100%). The class given is functional. A digest of the protocol: as §4
The test system of test [16] is A549. The test can be described thus: Cell cycle arrest in human A549 cells assessed as accumulation at sub-G0 phase at 7.5 nM after 24 hrs by propidium iodide staining based flow cytometry (reference value: 2 +/- 1%). The class given is functional. An outline of the steps:
as §3

In test [17] the test system is A549. The test can be described thus: Cell cycle arrest in human A549 cells assessed as accumulation at G0/G1 phase at 7.5 nM after 24 hrs by propidium iodide staining based flow cytometry (reference value: 73 +/- 3%). The format is functional. An outline of the steps:
as §3

Test [18] concerns HT-29. The test can be described thus: Inhibition of VEGF protein secretion in human HT-29 cells assessed as VEGF protein level at 3 nM after 48 hrs by ELISA (reference value: 100%). The class given is functional. Also noted: scale not given: the % may be the effect or the level left. An outline of the steps: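 HT-29 cells (1.5 x 10^5 per well, six-well plate) seeded 24 h, then treated 48 h with DMSO control; secreted VEGF in culture supernatant measured by human VEGF ELISA kit, expressed as percentage of control. At least three measurements.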

The test system of test [19] is HT-29. Kind of test: Downregulation of c-Myc gene expression in human HT-29 cells assessed as c-Myc mRNA level at 3 nM after 48 hrs by RT-PCR method (reference value: 100%). The class given is functional. A digest of the protocol:
as §4

Test [20] relates to HT-29. The test can be described thus: Downregulation of VEGF gene expression in human HT-29 cells assessed as VEGF mRNA level at 10 nM after 48 hrs by RT-PCR method (reference value: 100%). The format is functional. A digest of the protocol:
as §1

Test [21] concerns HT-29. Kind of test: Inhibition of VEGF protein secretion in human HT-29 cells assessed as VEGF protein level at 40 nM after 48 hrs by ELISA (reference value: 100%). The class given is functional. Also noted: scale not given: the % may be the effect or the level left.
The subject of test [22] is HT-29. The test can be described thus: Downregulation of c-Myc gene expression in human HT-29 cells assessed as c-Myc mRNA level at 40 nM after 48 hrs by RT-PCR method (reference value: 100%). The class given is functional. An outline of the steps:
as §1

The test system of test [23] is HT-29. The test can be described thus: Downregulation of hTERT gene expression in human HT-29 cells assessed as hTERT mRNA level at 40 nM after 48 hrs by RT-PCR method (reference value: 100%). The format is functional. An outline of the steps:
as §1

In test [24] the test system is HT-29. Kind of test: Inhibition of VEGF protein secretion in human HT-29 cells assessed as VEGF protein level at 10 nM after 48 hrs by ELISA (reference value: 100%). The format is functional. Also noted: scale not given: the % may be the effect or the level left.
Test [25] deals with HT-29. Kind of test: Downregulation of hTERT gene expression in human HT-29 cells assessed as hTERT mRNA level at 10 nM after 48 hrs by RT-PCR method (reference value: 100%). The format is functional. An outline of the steps:
as §1

Test [26] concerns HT-29. Kind of test: Downregulation of c-Myc gene expression in human HT-29 cells assessed as c-Myc mRNA level at 10 nM after 48 hrs by RT-PCR method (reference value: 100%). The class given is functional. An outline of the steps:
as §1

Test [27] concerns HT-29. The test can be described thus: Downregulation of VEGF gene expression in human HT-29 cells assessed as VEGF mRNA level at 40 nM after 48 hrs by RT-PCR method (reference value: 100%). The format is functional. A digest of the protocol: as §1

Consider `COc1cc2c(c(OC)c1OC)-c1ccc(OC)c(=O)cc1[C@@H](NC(=O)c1cccc(C)c1)CC2`, for which the IC50 (as a rule, the point on the concentration scale where inhibition reaches its midpoint) was 8.7 nM with A549 [1], 2.23 nM in the test on HT-29 [2], 3.1 nM with HEK293 and 5.6 nM with MCF7. In addition, the Activity in the test on HT-29 [3] stood at 74%; in the test with HT-29 [4], 44%; in the test with A549 [5], 45%; in the test on A549 [6], 29%; in the test with HT-29 [7], 53%; with A549 [8], 10%. Further, the Activity with HT-29 [9] came to 76%; with A549 [10], 16%.

On to `COc1cc2c(c(OC)c1OC)-c1ccc(OC)c(=O)cc1[C@@H](NC(=O)CF)CC2`, for which the IC50 worked out at 7.83 nM with A549 [1], 4.7 nM in the test with HT-29 [2], 7.1 nM in the test on HEK293 and 7.3 nM in the test with MCF7. In addition, the result in the test on A549 [11] was Active. In addition, the Activity in the test with A549 [12] is given as 60%; in the test with HT-29 [13], over 100%; in the test on A549 [14], 15%; in the test on HT-29 [15] it was over 100%; in the test on A549 [16] it was 2%; with A549 [17], 25%. Further, the Activity with HT-29 [18] is recorded as 88%; in the test with HT-29 [19], over 100%.

Take `COc1cc2c(c(OC)c1OC)-c1ccc(OC)c(=O)cc1[C@@H](NC(C)=O)CC2` [COLCHICINE]: the IC50 in the test on A549 [1] is 12.2 nM. Besides, the Activity with HT-29 [20] is over 100%; with HT-29 [21], 61%; in the test with HT-29 [22], 32%; with HT-29 [23] it was 50%; in the test on A549 [5], 59%; in the test with A549 [6], 27%. The Activity in the test with HT-29 [24] is 100%; in the test on HT-29 [25], over 100%; with HT-29 [26], over 100%; in the test with A549 [8], 11%; with A549 [10], 3%; in the test on HT-29 [27] it was 41%.
